Most compounds without a hit are left out; they make up all but 2.3% or so of the library.
V1aR counter – counter-screen for oxytocin receptor agonists: human V1a receptor agonists; P37288; CHO-V1R cells, Fluo-8 calcium fluorescence, agonist mode; 0% DMSO, 100% 3 nM vasopressin; activation, % at 3 µM; AID 2797; 320,000 compounds, 0.25% hits;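 active = activation above the mean activation of all tested compounds plus 3 SD, per screening run, cut at about 20% in these data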;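 note: signal is peak over basal fluorescence ratio across a 100 second FLIPR read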
TAAR1 antagonist – antagonists of human TAAR1; Q96RJ0; CHO RD-HGA16 TAAR1, Fluo-8 calcium fluorescence, antagonist; inhibition, % at 3 µM; 360,000 compounds, 1.5% hits; AID 624466;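 active = inhibition above a per-plate cutoff, the mean inhibition of test compounds on that plate plus 3 SD, cut at about 49% in these data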;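 note: 0% = DMSO plus EC80 beta-PEA response and 100% = DMSO alone without agonist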
Target sequence (Q96RJ0 whole entry, looked up): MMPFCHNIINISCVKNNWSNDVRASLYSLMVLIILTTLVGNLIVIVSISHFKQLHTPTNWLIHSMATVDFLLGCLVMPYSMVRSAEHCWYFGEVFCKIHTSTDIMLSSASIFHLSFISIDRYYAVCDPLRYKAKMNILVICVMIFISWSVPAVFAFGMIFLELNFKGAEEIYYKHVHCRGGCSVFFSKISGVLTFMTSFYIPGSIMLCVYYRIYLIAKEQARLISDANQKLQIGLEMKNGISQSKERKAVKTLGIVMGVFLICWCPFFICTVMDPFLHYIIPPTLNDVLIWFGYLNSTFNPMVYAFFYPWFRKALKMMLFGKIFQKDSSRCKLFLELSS
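Test system: CHO RD-HGA16 cells bearing hTAAR1 | Reagent: β-PEA, EC80 | Compound dosing: 3 µM, single point | Schedule: Dye loading 75 min at 37 °C, then 30 min room temperature | Signal: Calcium fluorescence with Fluo-8 | Evaluation: Percent inhibition of PEA-evoked calcium signal, max/basal emission ratio | Control set: DMSO-only wells and EC80 β-PEA-stimulated wells | Repeats: Singlicate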
OXTR ag – human OXTR agonism; activation, % at 3 µM; AID 2435; CHO-OTR cells, Fluo-8 calcium fluorescence; normalized: DMSO 0%, oxytocin 100%; P30559; 320,000 compounds, 0.32% hits;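 active = activation above the mean of all tested compounds plus 3 SD, cutoff set per screening run, cut at about 20% in these data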;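 note: peak over basal fluorescence ratio from a 100 s FLIPR kinetic read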
OXTR potentiator – potentiates the human oxytocin receptor response. P30559. CHO-OTR cells, Fluo-8 calcium fluorescence, potentiator mode; 0% = oxytocin EC15, 100% = EC100. activation, % at 3 µM. 320,000 compounds, 0.061% hits. AID 2445;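 active = activation above that plate's cutoff, the mean activation of tested compounds plus 3 SD, cut at about 6.6% in these data, passing the limit was not always enough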;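 note: 100% uses oxytocin at 75 nM as the full agonist control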
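test system = CHO-OTR cells, human receptor | compound = single-point 3.0 µM | schedule = 6 min compound pre-incubation at room temperature, 100 s kinetic read | signal = Fluo-8 no-wash calcium dye fluorescence, excitation 470-495 nm, emission 515-575 nm | repeats = single well per compound, singlicate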
TAAR1 agonist – agonists of human TAAR1 | activation, % at 3 µM | CHO RD-HGA16 TAAR1, Fluo-8 calcium fluorescence; vehicle wells 0%, saturating PEA agonist 100% | AID 624467 | 360,000 compounds, 0.99% hits;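 active = activation above the mean activation of all test compounds in the run plus 3 SD, cut at about 38% in these data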
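System: CHO-derived RD-HGA16 cells with stable Gα16 and human TAAR1 / Times: 17-24 h plating, Fluo-8 75 min 37 °C, 30 min RT / Technique: calcium-sensitive Fluo-8 signal, excitation 470-495, emission 515-575 nm / Measure: % activation relative to PEA EC100 response / Benchmarks: DMSO and PEA EC100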
TAAR1 ag confirm – human TAAR1 agonism, confirmed; activation, % at 3 µM; CHO RD-HGA16 TAAR1, Fluo-8 calcium fluorescence; scaled: DMSO 0%, maximal phenethylamine 100%; shares compounds with TAAR1 agonist; 2,400 compounds, 82% hits;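 active = activation above a cutoff set at the run's mean compound activation plus 3 SD, cut at about 39% in these data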
Ga16 nonsel ag – counter-screen for TAAR1 agonists: nonselective agonists in parental cells; shares compounds with TAAR1 agonist; CHO-Ga16 parental, Fluo-8 calcium fluorescence; normalized to maximal ATP response, DMSO zero; activation, % at 3 µM; 2,400 compounds, 50% hits; AID 651787;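 active = activation above the run cutoff, the mean activation over all tested wells plus 3 SD, cut at about 12% in these data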;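 note: 0% = DMSO wells and 100% = maximal ATP response on the peak over basal ratio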
TAAR1 desens – counter-screen for human TAAR1 agonists: agonists that desensitize TAAR1; 2,400 compounds, 46% hits; shares compounds with TAAR1 agonist; inhibition, % at 3 µM; CHO RD-HGA16 hTAAR1, Fluo-8 calcium, beta-PEA response inhibition; AID 651951;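 active = inhibition above the run cutoff, the mean inhibition of all test compounds plus 3 SD, cut at about 49% in these data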;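 note: beta-PEA stimulus applied at its EC80; loss of beta-PEA calcium signal after compound pretreatment read as receptor desensitization; 0% = DMSO with beta-PEA at EC80 and 100% = DMSO alone without agonist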
Ga16 nonsel ant – nonselective Ga16 antagonist in TAAR1 agonist counter-screen; shares compounds with TAAR1 agonist; CHO-Ga16 ATP-induced calcium, Fluo-8 fluorescence; 2,400 compounds, 39% hits; inhibition, % at 3 µM;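 active = inhibition above the plate's mean compound inhibition plus 3 SD, computed per plate, cut at about 22% in these data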;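 note: 0% = EC80 ATP with DMSO and 100% = DMSO wells without ATP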
Active calls of the source: *; / = not tested or not shown; ! = not confirmed by another sample.

SMILES	V1aR counter	TAAR1 antagonist	OXTR ag	OXTR potentiator	TAAR1 agonist	TAAR1 ag confirm	Ga16 nonsel ag	TAAR1 desens	Ga16 nonsel ant
O=C(Nc1ccc(Cn2ccnc2)cc1)c1cccc(C(F)(F)F)c1	/	31	/	/	42*	57*	0	36	10
CCOC(=O)c1c(C)[nH]c(C(=O)CN2C(=O)NC(CC)(c3ccccc3)C2=O)c1C (centres undefined)	9	20	14	-15	53*	34	12*	20	10
FC(F)(F)c1ccccc1NC(=S)N1CCc2ccccc2C1	0	43	1	-1	80*	96*	18*	45	11
N#Cc1c(-c2ccccc2Cl)cc(C2CC2)nc1N	30*	0	36*	-8	92*	100*	60*	38	16
CN(Cc1cccc(Cl)c1)C(=O)C1CSC2(C)CCC(=O)N12 (centres undefined)	0	-6	0	-5	0	/	/	/	/
Cn1c(=O)c2cc(NC(=O)CCc3cccnc3)ccc2n1Cc1cccc(C(F)(F)F)c1	/	-5	/	/	3	/	/	/	/
CCOCCOc1cccc(C(=O)NC(c2ccccc2)c2ccccc2)c1	6	/	-1	-4	/	/	8	/	12
CCOC(=O)c1sc2c(c1C)C(c1cccs1)C1=C(CCCC1=O)N2 (centres undefined)	9	45	13	-19	68*	46*	16*	25	15
CCCOc1ccc(C(=O)NNC(=S)NC(=O)c2ccccc2)cc1	115*	106*	101*	-27	161*	147*	117*	106*	95*
CC(C)NC(=O)CSc1nnc(-c2ccc(F)cc2)c2ccccc12	-2	-16	-3	-6	2	/	/	/	/
CCC(C(=O)Nc1cccnc1)c1ccccc1 (centres undefined)	1	-16	1	-16	4	/	/	/	/
Cc1cc2nc3n(c2cc1C)CC1CC(C(=O)NCCc2cccs2)N(C)C31 (centres undefined)	0	69*	-1	-9	101*	81*	2	71*	8
O=S(=O)(Nc1cccc(S(=O)(=O)N2CCCC2)c1)c1ccc(Cl)cc1	0	1	3	-4	3	/	/	/	/
Cc1csc(=O)n1CCC(=O)OCc1nnc(-c2ccc([N+](=O)[O-])cc2)o1	3	-7	5	-10	0	/	/	/	/
Cc1ccc(CNC(=O)CCCn2c(=O)c3ccccc3n(CC(=O)NC3CCCC3)c2=O)cc1	0	6	-1	-6	2	/	/	/	/
Cc1cc(C)n(-c2nc3ccccc3nc2NCCc2ccccc2)n1	0	-8	-1	-2	61*	36	1	3	3
N#Cc1ccc(Cl)cc1NC(=O)COC(=O)c1cccc(S(=O)(=O)N2CCOCC2)c1	6	7	5	-8	4	/	/	/	/
CN(CCc1ccccc1)C(C(=O)Nc1ccc2c(c1)OCCO2)c1ccnc2ccccc12 (centres undefined)	/	53*	/	/	61*	78*	7	42	12
c1ccc(C2OCC3(CO2)COC(c2ccccc2)OC3)cc1 (centres undefined)	1	1	-1	-10	59*	3	4	4	2
CCOC(=O)[C@]12CCC=C1N(CCC1=CCCCC1)C(=O)[C@H](CC(=O)NCCc1ccccc1OC)C2	/	/	/	/	/	/	1	/	-9
CCc1cnc(Nc2nc(C(N)Cc3ccc(Cl)cc3)cs2)nc1 (centres undefined)	/	29	/	/	51*	70*	32*	41	28*
CCCCCCSc1ccc(-c2nc3ccc(Cl)cn3c2NCCCC)cc1OC	1	15	0	-4	1	/	/	/	/

Assay outcomes: PubChem BioAssay, The Scripps Research Institute Molecular Screening Center
